Legend:
Assay type in all cases: functional
[1] = Growth inhibition of human […] cells after 48 hrs by sulforhodamine B assay; details: for CC50: read-out: LC50 (the source's name)
Procedure, shortened: (§1)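 NCI 60-cell-line panel. Cells are grown in RPMI1640 with 5% fetal calf serum and 2 mM L-glutamine, seeded at a density set by growth characteristics, and preincubated 24 h. Compound is tested at a minimum of five concentrations at 10-fold dilution, with 48 h continuous exposure. Viability is read by sulforhodamine B protein assay. GI50, TGI and LC50 come from dose-response curves.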

[2] = test system: SR; assay: Growth inhibition of human SR cells after 48 hrs by sulforhodamine B assay
Procedure, shortened: (§2)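 NCI 60-cell-line panel (nine cancer types), with cells grown in RPMI1640 plus 5% fetal calf serum and 2 mM L-glutamine. Cells are seeded at a density that depends on the line and preincubated 24 h. Compounds are then applied at a minimum of five 10-fold dilutions over a 5-log range with 48 h continuous exposure. Viability is read by SRB protein assay, and GI50 is derived from dose-response curves in units of 10^-5 M.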

[3] = test system: A549; assay: Growth inhibition of human A549 cells after 48 hrs by sulforhodamine B assay; details: A549, 48 h; procedure, shortened: as §1
[4] = test system: EKVX; assay: Growth inhibition of human EKVX cells after 48 hrs by sulforhodamine B assay; procedure, shortened: as §1
[5] = test system: HOP-62; assay: Growth inhibition of human HOP62 cells after 48 hrs by sulforhodamine B assay; details: HOP-62, 48 h; procedure, shortened: as §1
[6] = test system: NCI-H226; assay: Growth inhibition of human NCI-H226 cells after 48 hrs by sulforhodamine B assay; details: NCI-H226, 48 h; procedure, shortened: as §1
[7] = test system: NCI-H23; assay: Growth inhibition of human NCI-H23 cells after 48 hrs by sulforhodamine B assay; details: NCI-H23, 48 h; procedure, shortened: as §1
[8] = test system: NCI-H460; assay: Growth inhibition of human NCI-H460 cells after 48 hrs by sulforhodamine B assay; details: NCI-H460, 48 h; procedure, shortened: as §1
[9] = test system: COLO 205; assay: Growth inhibition of human COLO205 cells after 48 hrs by sulforhodamine B assay; details: COLO 205, 48 h; procedure, shortened: as §1
[10] = test system: HCC 2998; assay: Growth inhibition of human HCC2998 cells after 48 hrs by sulforhodamine B assay; details: HCC 2998, 48 h; procedure, shortened: as §1
[11] = test system: HCT-15; assay: Growth inhibition of human HCT15 cells after 48 hrs by sulforhodamine B assay; details: HCT-15, 48 h; procedure, shortened: as §1
[12] = test system: SW-620; assay: Growth inhibition of human SW620 cells after 48 hrs by sulforhodamine B assay; details: SW-620, 48 h; procedure, shortened: as §2
[13] = test system: SF-295; assay: Growth inhibition of human SF295 cells after 48 hrs by sulforhodamine B assay; details: SF-295, 48 h; procedure, shortened: as §1
[14] = test system: SF-539; assay: Growth inhibition of human SF539 cells after 48 hrs by sulforhodamine B assay; details: SF-539, 48 h; procedure, shortened: as §1
[15] = test system: SNB-75; assay: Growth inhibition of human SNB75 cells after 48 hrs by sulforhodamine B assay; details: SNB-75, 48 h; procedure, shortened: as §2
[16] = test system: U-251; assay: Growth inhibition of human U251 cells after 48 hrs by sulforhodamine B assay; details: U-251, 48 h; procedure, shortened: as §2
[17] = test system: LOX IMVI; assay: Growth inhibition of human LOXIMVI cells after 48 hrs by sulforhodamine B assay; procedure, shortened: as §1
[18] = test system: SK-MEL-2; assay: Growth inhibition of human SK-MEL-2 cells after 48 hrs by sulforhodamine B assay; details: SK-MEL-2, 48 h; procedure, shortened: as §1
[19] = test system: SK-MEL-5; assay: Growth inhibition of human SK-MEL-5 cells after 48 hrs by sulforhodamine B assay; details: SK-MEL-5, 48 h; for CC50: read-out: LC50 (the source's name); procedure, shortened: as §1
[20] = test system: UACC-62; assay: Growth inhibition of human UACC62 cells after 48 hrs by sulforhodamine B assay; details: UACC-62, 48 h; for CC50: read-out: LC50 (the source's name); procedure, shortened: as §2
[21] = test system: OVCAR-5; assay: Growth inhibition of human OVCAR5 cells after 48 hrs by sulforhodamine B assay; details: OVCAR-5, 48 h; procedure, shortened: as §1
[22] = test system: SK-OV-3; assay: Growth inhibition of human SKOV3 cells after 48 hrs by sulforhodamine B assay; details: SK-OV-3, 48 h; procedure, shortened: as §1
[23] = test system: A498; assay: Growth inhibition of human A498 cells after 48 hrs by sulforhodamine B assay; details: A498, 48 h; procedure, shortened: as §1
[24] = test system: SN12C; assay: Growth inhibition of human SN12C cells after 48 hrs by sulforhodamine B assay; procedure, shortened: as §1
[25] = test system: TK-10; assay: Growth inhibition of human TK10 cells after 48 hrs by sulforhodamine B assay; details: TK-10, 48 h; procedure, shortened: as §2
[26] = test system: MCF7; assay: Antiproliferative activity against human MCF7 cells assessed as cell growth at 100 uM after 48 hrs by alamar blue assay; details: MCF7, 48 h, read-out: Activity
Procedure, shortened: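 NCI three-cell-line primary screen. Cells are seeded and preincubated in microtiter plates. Compound is added at a single 10^-4 M concentration and cultures are incubated 48 h. The end-point is read with alamar blue. Results are given as percent growth relative to untreated control cells.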

[27] = test system: CCRF-CEM; assay: Growth inhibition of human CCRF-CEM cells after 48 hrs by sulforhodamine B assay; procedure, shortened: as §1
[28] = test system: UO-31; assay: Growth inhibition of human UO31 cells after 48 hrs by sulforhodamine B assay; details: UO-31, 48 h; procedure, shortened: as §2
[29] = test system: PC-3; assay: Growth inhibition of human PC3 cells after 48 hrs by sulforhodamine B assay; details: PC-3, 48 h; procedure, shortened: as §1
[30] = test system: NCI/ADR-RES; assay: Growth inhibition of human NCI/ADR-RES cells after 48 hrs by sulforhodamine B assay; procedure, shortened: as §1
[31] = test system: BT-549; assay: Growth inhibition of human BT549 cells after 48 hrs by sulforhodamine B assay; details: BT-549, 48 h; procedure, shortened: as §1

COc1ccc(/C=N/c2nc3[nH]nc(C)n3c(=O)c2S(=O)(=O)NN2C(=O)C(CN3CCOCC3)SC2c2ccc(OC)cc2)cc1 (configuration not stated)
GI50 [1]: 16.4 µM | TGI [1]: 44.3 µM | CC50 [1]: > 100 µM | GI50 [2]: 11.7 µM | LC50 (concentration killing 50% of cells) [2]: 71.5 µM | TGI [2]: 28.9 µM | GI50 [3]: 29.6 µM | TGI [3]: > 100 µM | GI50 [4]: 93.9 µM | TGI [4]: > 100 µM | GI50 [5]: 86.6 µM | LC50 [5]: > 100 µM | TGI [5]: > 100 µM | GI50 [6]: 53.6 µM | LC50 (concentration killing 50% of cells) [6]: > 100 µM | TGI [6]: > 100 µM | GI50 [7]: 87.8 µM | TGI [7]: > 100 µM | GI50 [8]: 87.7 µM | TGI [8]: > 100 µM | GI50 [9]: 66.2 µM | TGI [9]: > 100 µM | GI50 [10]: 22 µM | LC50 [10]: > 100 µM | TGI [10]: > 100 µM | GI50 [11]: 26.7 µM | TGI [11]: > 100 µM | GI50 [12]: 47.1 µM | GI50 [13]: 33.2 µM | LC50 (concentration killing 50% of cells) [13]: > 100 µM | TGI [13]: > 100 µM | GI50 [14]: 75.1 µM | LC50 [14]: > 100 µM | TGI [14]: > 100 µM | GI50 [15]: 57.3 µM | TGI [15]: > 100 µM | GI50 [16]: 40.4 µM | LC50 [16]: > 100 µM | TGI [16]: > 100 µM | GI50 [17]: 21.6 µM | TGI [17]: 62.4 µM | GI50 [18]: 99.3 µM | LC50 (concentration killing 50% of cells) [18]: > 100 µM | TGI [18]: > 100 µM | GI50 [19]: 19 µM | TGI [19]: > 100 µM | CC50 [19]: > 100 µM | GI50 [20]: 25.4 µM | TGI [20]: > 100 µM | CC50 [20]: > 100 µM | GI50 [21]: > 100 µM | LC50 (concentration causing 50% net cell kill) [21]: > 100 µM | TGI [21]: > 100 µM | GI50 [22]: > 100 µM | TGI [22]: > 100 µM | GI50 [23]: 25.5 µM | LC50 (concentration giving 50% net cell kill) [23]: > 100 µM | TGI [23]: 69.2 µM | GI50 [24]: 55.1 µM | LC50 [24]: > 100 µM | TGI [24]: > 100 µM | GI50 [25]: 40.1 µM | LC50 [25]: > 100 µM | TGI [25]: > 100 µM | growth at 100 µM [26]: 64% | GI50 [27]: 25.8 µM | TGI [27]: 78.9 µM | GI50 [28]: 39.6 µM | LC50 [28]: > 100 µM | TGI [28]: > 100 µM | GI50 [29]: 24.6 µM | LC50 (concentration killing 50% of cells) [29]: > 100 µM | TGI [29]: > 100 µM | GI50 [30]: 43.1 µM | TGI [30]: > 100 µM | GI50 [31]: > 100 µM | TGI [31]: > 100 µM

COc1ccc(/C=N/c2nc3[nH]nc(C)n3c(=O)c2S(=O)(=O)NN2C(=O)C(CN3CCN(C)CC3)SC2c2ccc(OC)cc2)cc1 (configuration not stated)
GI50 [1]: 14.1 µM | TGI [1]: 39 µM | CC50 [1]: > 100 µM | GI50 [2]: 7.72 µM | LC50 (concentration killing 50% of cells) [2]: 84.9 µM | TGI [2]: 27.5 µM | GI50 [3]: 13.4 µM | TGI [3]: 50.8 µM | GI50 [4]: 25.9 µM | TGI [4]: 60.3 µM | GI50 [5]: 20.2 µM | LC50 [5]: 82.6 µM | TGI [5]: 40.9 µM | GI50 [6]: 12.4 µM | LC50 (concentration killing 50% of cells) [6]: 75.7 µM | TGI [6]: 30.6 µM | GI50 [7]: 20.5 µM | TGI [7]: 48.1 µM | GI50 [8]: 16.4 µM | TGI [8]: 46.7 µM | GI50 [10]: 8.59 µM | LC50 [10]: 71.9 µM | TGI [10]: 22.5 µM | GI50 [11]: 17.2 µM | TGI [11]: 70.8 µM | GI50 [12]: 30.4 µM | GI50 [13]: 16.8 µM | LC50 (concentration killing 50% of cells) [13]: 76.8 µM | TGI [13]: 35.9 µM | GI50 [14]: 6.5 µM | LC50 [14]: 61.2 µM | TGI [14]: 21.8 µM | GI50 [15]: 23.6 µM | TGI [15]: 51.8 µM | GI50 [16]: 17.6 µM | LC50 [16]: > 100 µM | TGI [16]: 45.2 µM | GI50 [17]: 7.4 µM | TGI [17]: > 100 µM | GI50 [18]: 21.3 µM | LC50 (concentration killing 50% of cells) [18]: 99.4 µM | TGI [18]: 46.1 µM | GI50 [19]: 19.3 µM | TGI [19]: 39 µM | CC50 [19]: 78.5 µM | GI50 [20]: 18.9 µM | TGI [20]: 38.4 µM | CC50 [20]: 77.8 µM | GI50 [21]: 24.3 µM | LC50 (concentration causing 50% net cell kill) [21]: 90.7 µM | TGI [21]: 47 µM | GI50 [22]: 27.1 µM | TGI [22]: 73.3 µM | GI50 [23]: 12.9 µM | LC50 (concentration giving 50% net cell kill) [23]: 60.9 µM | TGI [23]: 28.1 µM | GI50 [24]: 18.6 µM | LC50 [24]: 68.9 µM | TGI [24]: 35.8 µM | GI50 [25]: 19.4 µM | LC50 [25]: 82.1 µM | TGI [25]: 39.9 µM | growth at 100 µM [26]: 9% | GI50 [27]: 17.2 µM | TGI [27]: 49.2 µM | GI50 [28]: 20.6 µM | LC50 [28]: 70.5 µM | TGI [28]: 38.1 µM | GI50 [29]: 14.7 µM | LC50 (concentration killing 50% of cells) [29]: 70.2 µM | TGI [29]: 32.2 µM | GI50 [30]: 14.1 µM | TGI [30]: 40.2 µM | GI50 [31]: 19.1 µM | TGI [31]: 46.3 µM

— ChEMBL document CHEMBL1153046, “Synthesis and antitumor activity of substituted triazolo[4,3-a]pyrimidin-6-sulfonamide with an incorporated thiazolidinone moiety” (2009)
